According to ChEMBL document CHEMBL1137710, “Synthesis and in vitro antitumor activity of new quinoxaline derivatives” (2009):

Key:
Type in all cases: functional
[1] = test system: HOP-92; test: Growth inhibition of human HOP92 cells after 48 hrs by sulforhodamine B assay; settings: HOP-92, 48 h
How it was run: (§1)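 NCI 60-human-tumor-cell-line panel, with compounds tested over a 5-log dose range. Values are taken from dose-response curves as log10 molar concentrations: GI50 is 50% net growth inhibition, TGI is total growth inhibition, and LC50 is 50% net cell death.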

[2] = test system: NCI-H23; test: Growth inhibition of human NCI-H23 cells after 48 hrs by sulforhodamine B assay; settings: NCI-H23, 48 h; how it was run: as §1
[3] = test system: SW-620; test: Growth inhibition of human SW620 cells after 48 hrs by sulforhodamine B assay; settings: SW-620, 48 h
How it was run: (§2)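 Run in the NCI 60-human-tumour-cell-line panel, tested over a 5-log dose range. Dose–response curves gave three values per cell line, each as a log10 molar concentration: GI50 (50% inhibition of net cell growth), TGI (total inhibition of net growth) and LC50 (50% net cell death). The mean graph midpoint is the arithmetic mean over all lines, with insensitive lines entered at the highest concentration tested.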

[4] = test system: A498; test: Growth inhibition of human A498 cells after 48 hrs by sulforhodamine B assay; settings: A498, 48 h; how it was run: as §1
[5] = test system: HL-60(TB); test: Growth inhibition of human HL-60(TB) cells after 48 hrs by sulforhodamine B assay; settings: HL-60, 48 h
How it was run: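 Tested only on compounds active in a three-line prescreen, in the NCI 60-human-tumour-cell-line panel over a 5-log dose range. Values come from dose–response curves as log10 molar GI50, the concentration inhibiting 50% net cell growth. Log10 TGI (total growth inhibition) and log10 LC50 (50% net cell death) were derived too. Mean graph midpoints include insensitive lines at the highest concentration tested.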

[6] = test system: SF-539; test: Growth inhibition of human SF539 cells after 48 hrs by sulforhodamine B assay; settings: SF-539, 48 h; how it was run: as §1
[7] = test system: NCI/ADR-RES; test: Growth inhibition of human NCI/ADR-RES cells after 48 hrs by sulforhodamine B assay; how it was run: as §1
[8] = test system: K562; test: Growth inhibition of human K562 cells after 48 hrs by sulforhodamine B assay; settings: K562, 48 h; how it was run: as §1
[9] = test system: SR; test: Growth inhibition of human SR cells after 48 hrs by sulforhodamine B assay; how it was run: as §2
[10] = test system: ACHN; test: Growth inhibition of human ACHN cells after 48 hrs by sulforhodamine B assay
[11] = test system: M14; test: Growth inhibition of human M14 cells after 48 hrs by sulforhodamine B assay; settings: M14, 48 h; how it was run: as §1
[12] = test system: SK-MEL-28; test: Growth inhibition of human SK-MEL-28 cells after 48 hrs by sulforhodamine B assay; settings: SK-MEL-28, 48 h; how it was run: as §1
[13] = test system: SN12C; test: Growth inhibition of human SN12C cells after 48 hrs by sulforhodamine B assay; how it was run: as §2
[14] = test system: HT-29; test: Growth inhibition of human HT-29 cells after 48 hrs by sulforhodamine B assay; settings: HT-29, 48 h; how it was run: as §1
[15] = test system: HCT-15; test: Growth inhibition of human HCT15 cells after 48 hrs by sulforhodamine B assay; settings: HCT-15, 48 h; how it was run: as §1
[16] = test system: UACC-62; test: Growth inhibition of human UACC62 cells after 48 hrs by sulforhodamine B assay; settings: UACC-62, 48 h; how it was run: as §2
[17] = test system: EKVX; test: Growth inhibition of human EKVX cells after 48 hrs by sulforhodamine B assay; how it was run: as §1
[18] = test system: HCT-116; test: Growth inhibition of human HCT116 cells after 48 hrs by sulforhodamine B assay; settings: HCT-116, 48 h; how it was run: as §1
[19] = test system: RXF 393; test: Growth inhibition of human RXF393 cells after 48 hrs by sulforhodamine B assay; settings: RXF 393, 48 h; how it was run: as §1
[20] = test system: BT-549; test: Growth inhibition of human BT549 cells after 48 hrs by sulforhodamine B assay; settings: BT-549, 48 h; how it was run: as §1
[21] = test system: DU-145; test: Growth inhibition of human DU145 cells after 48 hrs by sulforhodamine B assay; settings: DU-145, 48 h; how it was run: as §1
[22] = test system: LOX IMVI; test: Growth inhibition of human LOXIMVI cells after 48 hrs by sulforhodamine B assay; how it was run: as §1
[23] = test system: T47D; test: Growth inhibition of human T47D cells after 48 hrs by sulforhodamine B assay; how it was run: as §2
[24] = test system: CCRF-CEM; test: Growth inhibition of human CCRF-CEM cells after 48 hrs by sulforhodamine B assay; how it was run: as §1
[25] = test system: Malme-3M; test: Growth inhibition of human MALME-3M cells after 48 hrs by sulforhodamine B assay; how it was run: as §1
[26] = test system: SK-MEL-2; test: Growth inhibition of human SK-MEL-2 cells after 48 hrs by sulforhodamine B assay; settings: SK-MEL-2, 48 h; how it was run: as §1
[27] = test system: A549; test: Growth inhibition of human A549 cells after 48 hrs by sulforhodamine B assay; settings: A549, 48 h; how it was run: as §1
[28] = Growth inhibition of human […] cells after 48 hrs by sulforhodamine B assay; how it was run: as §1
[29] = read-out: pLC50 (the source's name) (converted)

With `COc1ccc(Oc2nc3cc(N)cc(N)c3nc2-c2ccccc2)cc1` the LC50 (50% net cell death) [1] was 77.6 µM, the TGI ([1]; read-out: pTGI (converted)) was 8.13 µM and the GI50 [2] was 25.1 µM. The LC50 (50% net cell kill concentration) [2] was over 100 µM, the TGI ([2]; read-out: pTGI (converted)) was over 100 µM and the GI50 [3] was 89.1 µM. For the same compound, the CC50 [3, 29] was over 100 µM, the TGI ([3]; read-out: pTGI (converted)) was over 100 µM and the GI50 [4] was 49 µM. For the same compound, the CC50 [4, 29] was over 100 µM, the TGI ([4]; read-out: pTGI (converted)) was over 100 µM and the GI50 [5] was 15.5 µM. For the same compound, the LC50 [5] was over 100 µM, the TGI ([5]; read-out: pTGI (converted)) was over 100 µM and the GI50 [6] was 23.4 µM. It also gave an LC50 [6] of over 100 µM, a TGI ([6]; read-out: pTGI (converted)) of 61.7 µM and a GI50 [7] of 60.3 µM. The CC50 [7, 29] was over 100 µM, the TGI ([7]; read-out: pTGI (converted)) was over 100 µM and the GI50 [8] was 26.3 µM. It also gave an LC50 [8] of over 100 µM, a TGI ([8]; read-out: pTGI (converted)) of over 100 µM and a GI50 [9] of 18.6 µM. It also gave an LC50 (concentration giving 50% net cell death) [9] of over 100 µM, a TGI ([9]; read-out: pTGI (converted)) of over 100 µM and a GI50 [10] of 36.3 µM. For the same compound, the CC50 [10, 29] was over 100 µM, the TGI ([10]; read-out: pTGI (converted)) was over 100 µM and the GI50 [11] was over 100 µM. It also gave a CC50 [11, 29] of over 100 µM, a TGI ([11]; read-out: pTGI (converted)) of over 100 µM and a GI50 [12] of 19.5 µM. It also gave a CC50 [12, 29] of over 100 µM, a TGI ([12]; read-out: pTGI (converted)) of 49 µM and a GI50 [13] of 50.1 µM. It also gave a CC50 [13, 29] of over 100 µM, a TGI ([13]; read-out: pTGI (converted)) of over 100 µM and a GI50 [14] of 39.8 µM. The LC50 [14] was over 100 µM, the TGI ([14]; read-out: pTGI (converted)) was over 100 µM and the GI50 [15] was 52.5 µM. The LC50 [15] was over 100 µM, the TGI ([15]; read-out: pTGI (converted)) was over 100 µM and the GI50 [16] was 63.1 µM. For the same compound, the CC50 [16, 29] was over 100 µM, the TGI ([16]; read-out: pTGI (converted)) was over 100 µM and the GI50 [17] was 24.5 µM. It also gave an LC50 (50% net cell kill) [17] of over 100 µM, a TGI ([17]; read-out: pTGI (converted)) of 63.1 µM and a GI50 [18] of 28.8 µM. For the same compound, the LC50 (concentration causing 50% net cell death) [18] was over 100 µM, the TGI ([18]; read-out: pTGI (converted)) was 75.9 µM and the GI50 [19] was 20 µM. It also gave a CC50 [19, 29] of over 100 µM, a TGI ([19]; read-out: pTGI (converted)) of 74.1 µM and a GI50 [20] of 32.4 µM. It also gave a CC50 [20, 29] of over 100 µM, a TGI ([20]; read-out: pTGI (converted)) of over 100 µM and a GI50 [21] of 69.2 µM. It also gave a CC50 [21, 29] of over 100 µM, a TGI ([21]; read-out: pTGI (converted)) of over 100 µM and a GI50 [22] of 34.7 µM. It also gave an LC50 [22] of over 100 µM, a TGI ([22]; read-out: pTGI (converted)) of over 100 µM and a GI50 [23] of 15.1 µM. The CC50 [23, 29] was over 100 µM, the TGI ([23]; read-out: pTGI (converted)) was 97.7 µM and the GI50 [24] was 2.95 µM. It also gave an LC50 [24] of over 100 µM, a TGI ([24]; read-out: pTGI (converted)) of 12.6 µM and a GI50 [25] of 51.3 µM. For the same compound, the CC50 [25, 29] was over 100 µM, the TGI ([25]; read-out: pTGI (converted)) was over 100 µM and the GI50 [26] was 25.1 µM. The CC50 [26, 29] was over 100 µM, the TGI ([26]; read-out: pTGI (converted)) was 87.1 µM and the GI50 [27] was 37.2 µM. The LC50 [27] was over 100 µM, the TGI ([27]; read-out: pTGI (converted)) was over 100 µM and the GI50 [28] was 10.5 µM. For the same compound, the LC50 [28] was over 100 µM and the TGI ([28]; read-out: pTGI (converted)) was 70.8 µM.
